{
  "source": "ChEMBL document CHEMBL3102834",
  "about": "“Discovery of 5-substituted pyrrolo[2,3-d]pyrimidine antifolates as dual-acting inhibitors of glycinamide ribonucleotide formyltransferase and 5-aminoimidazole-4-carboxamide ribonucleotide formyltransferase in de novo purine nucleotide biosynthesis: implications of inhibiting …” (J Med Chem, 2013)",
  "key": {"KB [1]": {"test_system": "KB", "test": "Cytotoxicity against human KB cells at 10 uM incubated for 48 hrs followed by compound washout measured after 10 days by colony forming assay", "type": "functional, cell-based", "method_in_brief": "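About 500 KB cells were plated in FF-RPMI/DFBS with 2 nM LCV for 24 h. Drug (0–10 μM) was then added, and exposure is stated as 24 h in Methods and 48 h in the legend. Medium was replaced with drug-free FF-RPMI plus 2 nM LCV for 8–10 days. Colonies were fixed with 5% TCA, stained with 1% methylene blue in borate buffer pH 8.8, and counted; three experiments.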"}, "KB [2]": {"test_system": "KB", "test": "Induction of apoptosis in human KB cells assessed as late apoptotic cells at 1 uM after 96 hrs by Annexin V-FITC/7-AAD staining-based flow cytometry (reference value: 2.09%)", "type": "functional"}, "KB [3]": {"test_system": "KB", "test": "Cell cycle arrest in human KB cells assessed as accumulation at G2/M phase at 1 uM after 96 hrs by propidium iodide staining-based flow cytometry (reference value: 13.2%)", "type": "functional"}, "KB [4]": {"test_system": "KB", "test": "Induction of apoptosis in human KB cells assessed as necrotic cells at 1 uM after 96 hrs by Annexin V-FITC/7-AAD staining-based flow cytometry (RVB = 7.80%)", "type": "functional"}, "[5]": {"test": "Cytotoxicity against chinese hamster RT16 cells expressing human FRalpha after 96 hrs by CellTitre-Blue fluorescence assay in presence of folic acid", "type": "functional, cell-based", "settings": "Cricetulus griseus, RT16, 96 h", "method_in_brief": "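CHO sublines were grown in FF-RPMI/DFBS; transfectants were maintained with G418. Cells were exposed to antifolate (0–1 μM) for 96 h at 37 °C with 2 nM LCV (RT16) or 25 nM LCV (R2/PCFT4). PC43-10 cells were grown in standard RPMI1640/DFBS instead. FRα specificity was tested by adding 200 nM folic acid. Viable cells were read by CellTiter-Blue fluorescence (ex 560/em 590), and IC50 was taken from dose–response curves; means of 3–10 experiments.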"}, "KB [6]": {"test_system": "KB", "test": "Induction of apoptosis in human KB cells assessed as viable cells at 1 uM after 96 hrs by Annexin V-FITC/7-AAD staining-based flow cytometry (RVB = 89.6%)", "type": "functional", "settings": "read-out: Activity"}, "KB [7]": {"test_system": "KB", "test": "Cytotoxicity against human KB cells expressing human RFC/FRalpha/PCFT after 96 hrs by CellTitre-Blue fluorescence assay in presence of AICA", "type": "functional, cell-based", "method_in_brief": "(§1)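 KB cells were grown in FF-RPMI with DFBS and 2 nM LCV, exposed to antifolate (0–1 μM) for 96 h at 37 °C, and read by CellTiter-Blue fluorescence. IC50 was taken from dose–response curves relative to untreated cells. Protection arms added adenosine 60 μM, thymidine 10 μM, AICA 320 μM, or folic acid 200 nM. Means of 3–10 experiments.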"}, "KB [8]": {"test_system": "KB", "test": "Cytotoxicity against human KB cells expressing human RFC/FRalpha/PCFT after 96 hrs by CellTitre-Blue fluorescence assay in presence of folic acid", "type": "functional, cell-based", "method_in_brief": "as §1"}, "[9]": {"target": "Bifunctional purine biosynthesis protein ATIC (Homo sapiens) (UniProt P31939)", "sequence (P31939 whole entry, looked up)": "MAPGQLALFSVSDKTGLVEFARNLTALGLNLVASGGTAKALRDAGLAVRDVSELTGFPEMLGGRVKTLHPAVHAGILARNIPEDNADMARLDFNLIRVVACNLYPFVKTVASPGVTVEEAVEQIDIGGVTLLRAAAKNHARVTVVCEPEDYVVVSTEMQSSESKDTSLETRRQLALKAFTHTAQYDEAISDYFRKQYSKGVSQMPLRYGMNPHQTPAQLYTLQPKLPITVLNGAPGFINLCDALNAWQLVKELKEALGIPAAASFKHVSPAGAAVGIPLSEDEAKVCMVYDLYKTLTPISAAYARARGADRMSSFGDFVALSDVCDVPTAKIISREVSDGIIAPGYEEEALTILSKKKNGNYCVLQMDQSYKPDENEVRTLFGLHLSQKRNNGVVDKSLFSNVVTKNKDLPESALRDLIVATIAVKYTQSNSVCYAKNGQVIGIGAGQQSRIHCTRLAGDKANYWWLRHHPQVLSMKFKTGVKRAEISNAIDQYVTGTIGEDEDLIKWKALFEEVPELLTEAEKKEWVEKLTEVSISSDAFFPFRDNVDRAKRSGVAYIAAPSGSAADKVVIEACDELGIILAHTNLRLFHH", "test": "Inhibition of AICARFTase in human KB cells assessed as accumulation of ZMP at 1 uM after 48 hrs by HPLC analysis", "type": "cell-based", "method_in_brief": "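KB cells were treated with 1 μM drug for 48 h in FF-RPMI/10% DFBS with 2 nM LCV. Metabolites were extracted with 5% TCA and then ether. They were separated by SAX ion-exchange HPLC using an NH4H2PO4 gradient (5 mM pH 2.8 to 750 mM pH 3.9) over 25 min with detection at 280 nm. ZMP was quantified against a standard curve with an AraCMP internal control; three experiments.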"}, "KB [10]": {"test_system": "KB", "test": "Cell cycle arrest in human KB cells assessed as accumulation at S phase at 1 uM after 96 hrs by propidium iodide staining-based flow cytometry (reference value: 15.9%)", "type": "functional"}},
  "note": "Activity calls are given as the source filed them. The calls are words filed in the database; no cut-off is given here.",
  "data": [
    {"smiles": "Nc1nc2[nH]cc(CCCCc3ccc(C(=O)N[C@@H](CCC(=O)O)C(=O)O)cc3)c2c(=O)[nH]1", "values": [
      {"measurement": "Activity", "setting": "KB [1]", "value": "Active"},
      {"measurement": "Activity", "setting": "KB [2]", "value": 26.7, "unit": "%"},
      {"measurement": "Activity", "setting": "KB [3]", "value": 2.3, "unit": "%"},
      {"measurement": "Activity", "setting": "KB [4]", "value": 0.456, "unit": "%"},
      {"measurement": "IC50", "setting": "[5]", "value": "> 1000", "unit": "nM"},
      {"measurement": "viability at 1 µM", "setting": "KB [6]", "value": 39, "unit": "%"},
      {"measurement": "Activity", "setting": "KB [7]", "value": "Active"},
      {"measurement": "IC50", "setting": "KB [8]", "value": 700, "unit": "nM"},
      {"measurement": "inhibition", "setting": "[9]", "value": "Active"},
      {"measurement": "Activity", "setting": "KB [10]", "value": 48.2, "unit": "%"}
    ]}
  ]
}
